Results on 23 molecules are retold here after ChEMBL document CHEMBL1138259, “Novel fluorinated derivatives of the broad-spectrum MMP inhibitors N-hydroxy-2(R)-[[(4-methoxyphenyl)sulfonyl](benzyl)- and (3-picolyl)-amino]-3-methyl-butanamide as potential tools for the molecular imaging of activated MMPs with PET” (J Med Chem, 2007).

The target in data set [1] is 72 kDa type IV collagenase (Homo sapiens, UniProt P08253). The data set can be described thus: Inhibition of MMP2.
Data set [2] has as its target Matrix metalloproteinase-9 (Homo sapiens, UniProt P14780). The experiment in a line: Inhibition of MMP9.
A further data set has as its target Collagenase 3 (Homo sapiens, UniProt P45452).
The target of another data set is Neutrophil collagenase (Homo sapiens, UniProt P22894). The data set can be described thus: Inhibition of MMP8.
A short description of data set [3]: Stability in C57BL/6 mouse plasma at 13 to 38 MBq.kg^-1 after 20 mins. The data set is classed as ADME, organism-based. The conditions noted are these: read-out: Stability. In a few lines:
(§1)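 Adult C57BL/6 mice (male and female, 25-30 g) received an ¹⁸F-radiotracer bolus in the tail vein and were killed with i.v. pentobarbitone at 2.5 or 20 min. Blood was drawn by cardiac puncture and plasma separated. Plasma from 2-3 mice (2.5 min) or 4 mice (20 min) was pooled and deproteinized with ice-cold acetonitrile. Supernatant was spiked with unlabeled reference and run on radio-HPLC to give the fraction of intact tracer versus metabolites.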

The nature of data set [4]: Lipophilicity, log D of the compound. In kind it is physicochemical. The following applies: octanol/water. Summed up:
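Shake-flask partition of ¹⁸F-radioligand between 1-octanol and 0.02 M phosphate buffer, pH 7.4. Both layers gamma-counted with decay back-correction. log D taken as log of cpm/mL octanol over cpm/mL buffer. Four repeats, reported as mean ± SD.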

Data set [5] in a line: Stability in C57BL/6 mouse plasma at 13 to 38 MBq.kg^-1 after 2.5 mins. The following applies: read-out: Stability. In kind it is ADME, organism-based. In a few lines:
as §1

Chain of 72 kDa type IV collagenase (P08253 whole entry): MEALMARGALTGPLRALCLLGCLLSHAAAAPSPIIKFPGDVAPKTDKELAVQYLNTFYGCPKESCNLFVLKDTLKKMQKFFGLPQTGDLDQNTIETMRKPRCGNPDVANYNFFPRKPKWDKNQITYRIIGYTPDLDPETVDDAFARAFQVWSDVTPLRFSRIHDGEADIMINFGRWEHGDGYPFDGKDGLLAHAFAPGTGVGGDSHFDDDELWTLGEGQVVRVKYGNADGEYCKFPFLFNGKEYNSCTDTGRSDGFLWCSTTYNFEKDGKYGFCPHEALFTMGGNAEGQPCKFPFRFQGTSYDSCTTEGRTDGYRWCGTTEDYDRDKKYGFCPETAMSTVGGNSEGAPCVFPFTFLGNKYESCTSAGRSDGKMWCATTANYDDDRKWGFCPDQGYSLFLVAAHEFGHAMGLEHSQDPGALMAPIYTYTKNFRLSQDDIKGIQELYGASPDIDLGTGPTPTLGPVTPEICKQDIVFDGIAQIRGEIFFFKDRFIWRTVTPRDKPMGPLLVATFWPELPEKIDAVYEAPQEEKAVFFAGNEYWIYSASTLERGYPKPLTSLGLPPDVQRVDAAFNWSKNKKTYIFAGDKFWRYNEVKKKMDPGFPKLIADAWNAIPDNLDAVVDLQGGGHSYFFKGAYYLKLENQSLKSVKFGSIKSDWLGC
Chain of Matrix metalloproteinase-9 (P14780 whole entry): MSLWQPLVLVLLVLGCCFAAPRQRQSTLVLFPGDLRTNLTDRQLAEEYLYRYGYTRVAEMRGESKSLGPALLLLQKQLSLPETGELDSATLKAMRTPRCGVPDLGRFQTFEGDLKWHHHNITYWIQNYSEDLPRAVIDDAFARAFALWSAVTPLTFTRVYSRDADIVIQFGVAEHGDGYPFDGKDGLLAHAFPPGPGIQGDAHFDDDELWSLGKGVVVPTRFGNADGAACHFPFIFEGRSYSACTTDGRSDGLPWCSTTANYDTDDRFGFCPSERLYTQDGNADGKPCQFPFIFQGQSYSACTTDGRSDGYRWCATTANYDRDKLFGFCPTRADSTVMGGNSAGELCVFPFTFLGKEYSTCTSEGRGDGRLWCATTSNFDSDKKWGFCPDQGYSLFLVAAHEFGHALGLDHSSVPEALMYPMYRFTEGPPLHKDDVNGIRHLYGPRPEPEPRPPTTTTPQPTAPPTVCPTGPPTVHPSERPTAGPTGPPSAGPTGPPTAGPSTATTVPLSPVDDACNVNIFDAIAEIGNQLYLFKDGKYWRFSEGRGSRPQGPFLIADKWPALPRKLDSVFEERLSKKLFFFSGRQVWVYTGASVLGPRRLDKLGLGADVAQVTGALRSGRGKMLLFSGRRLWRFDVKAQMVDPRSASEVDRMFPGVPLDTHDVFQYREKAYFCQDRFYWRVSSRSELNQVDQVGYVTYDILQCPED
Chain of Neutrophil collagenase (P22894 whole entry): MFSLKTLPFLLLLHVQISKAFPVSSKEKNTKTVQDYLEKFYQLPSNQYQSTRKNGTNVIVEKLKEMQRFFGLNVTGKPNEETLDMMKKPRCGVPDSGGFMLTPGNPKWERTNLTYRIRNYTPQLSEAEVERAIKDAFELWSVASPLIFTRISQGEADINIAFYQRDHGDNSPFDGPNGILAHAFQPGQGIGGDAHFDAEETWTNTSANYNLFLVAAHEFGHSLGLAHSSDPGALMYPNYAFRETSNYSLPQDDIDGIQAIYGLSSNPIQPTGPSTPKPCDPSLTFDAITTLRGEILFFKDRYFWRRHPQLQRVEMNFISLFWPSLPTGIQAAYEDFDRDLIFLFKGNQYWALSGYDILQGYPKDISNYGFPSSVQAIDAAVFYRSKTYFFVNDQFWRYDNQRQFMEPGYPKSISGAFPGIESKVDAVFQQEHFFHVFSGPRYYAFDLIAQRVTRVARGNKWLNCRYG

Broadly, the IC50 is the concentration needed to halve the response being measured. Read a low IC50 as inhibition by little substance. For the molecule `COc1ccc(S(=O)(=O)N(Cc2ccc(F)nc2)[C@@H](C(=O)NO)C(C)C)cc1`, the IC50 was found to be 8 nM in data set [1], 0.5 nM in data set [2], 0.9 nM at Collagenase 3 and 0.9 nM at Neutrophil collagenase.

In the case of `COc1ccc(S(=O)(=O)N(Cc2ccc(F)nc2)[C@@H](C(=O)O)C(C)C)cc1`, the IC50 in data set [1] amounted to 35000 nM; in data set [2] it was 9820 nM; on Collagenase 3, 30000 nM; on Neutrophil collagenase, 22000 nM.

Regarding `CC(C)[C@H](C(=O)NO)N(Cc1ccccc1)S(=O)(=O)c1ccc(N(C)C)cc1`, the IC50 in data set [1] stood at 335 nM; in data set [2], 614 nM; against Collagenase 3, 10 nM; against Neutrophil collagenase it was 105 nM.

In the case of `CC(C)[C@H](C(=O)O)N(Cc1ccccc1)S(=O)(=O)c1ccc(N(C)C)cc1`, the IC50 in data set [1] came to 41000 nM; in data set [2], 15000 nM; against Collagenase 3, 14000 nM; against Neutrophil collagenase, 14000 nM.

The logD is lipophilicity at a set pH, counting ionised and neutral species. `CC(C)[C@H](C(=O)NO)N(Cc1ccccc1)S(=O)(=O)c1ccc(OCC[18F])cc1`: the remaining at 20 min in data set [3] amounted to 37%. The molecule also registered a logD in data set [4] of 2.02. The remaining at 2.5 min in data set [5] came out at 86%.

As for `CC(C)[C@H](C(=O)NO)N(Cc1cccnc1)S(=O)(=O)c1ccc(OCC[18F])cc1`, the remaining at 20 min in data set [3] stood at 53%. The logD in data set [4] stood at 1.34.

Consider `CC(C)[C@H](C(=O)O)N(Cc1ccccc1)S(=O)(=O)c1ccc(OCCI)cc1`, for which the IC50 amounted to 207 nM in data set [1] and 1350 nM in data set [2].

Turning to `COc1ccc(S(=O)(=O)N(Cc2cccnc2F)[C@@H](C(=O)NO)C(C)C)cc1`, the IC50 stood at 19 nM in data set [1], 51 nM in data set [2], 50 nM on Collagenase 3 and 18 nM against Neutrophil collagenase.

Consider `CC(C)[C@H](C(=O)NO)N(Cc1cccnc1)S(=O)(=O)c1ccc([N+](=O)[O-])cc1`, for which the concentration for half-maximal inhibition (IC50) in data set [1] amounted to 756 nM; in data set [2], 5150 nM; against Collagenase 3 it was 10 nM; at Neutrophil collagenase it was 14 nM.

As for `CC(C)[C@H](C(=O)O)N(Cc1ccccc1)S(=O)(=O)c1ccc(OCCF)cc1`, the IC50 in data set [1] was 5590 nM; in data set [2], 1300 nM; against Collagenase 3, above 100000 nM; against Neutrophil collagenase it was 2460 nM.

On to `CC(C)[C@H](C(=O)NO)N(Cc1cccnc1)S(=O)(=O)c1ccc(F)cc1`, for which the half-maximal inhibitory concentration (IC50) in data set [1] was found to be 120 nM; in data set [2], 414 nM; against Collagenase 3, 527 nM; against Neutrophil collagenase it was 228 nM.

Consider `CC(C)[C@H](C(=O)NO)N(Cc1cccnc1)S(=O)(=O)c1ccc(N(C)C)cc1`, for which the IC50 turned out to be 992 nM in data set [1], 1330 nM in data set [2], 1340 nM against Collagenase 3 and 1200 nM against Neutrophil collagenase.

On to `CC(C)[C@H](C(=O)NO)N(Cc1ccccc1)S(=O)(=O)c1ccc(OCCI)cc1`, for which the IC50 in data set [1] was determined as 22 nM; in data set [2], 69 nM; against Collagenase 3, 10 nM; on Neutrophil collagenase it was 3 nM.

Turning to `CC(C)[C@H](C(=O)NO)N(Cc1cccnc1)S(=O)(=O)c1ccc(OCCF)cc1`, the IC50 in data set [1] amounted to 3 nM; in data set [2], 7 nM; against Collagenase 3, 0.8 nM; at Neutrophil collagenase, 2 nM.

As to `COc1ccc(S(=O)(=O)N(Cc2cccnc2Br)[C@@H](C(=O)NO)C(C)C)cc1`, the IC50 in data set [1] was determined as 30 nM; in data set [2] it was 103 nM; at Collagenase 3, 59 nM; at Neutrophil collagenase, 75 nM.

Consider `COc1ccc(S(=O)(=O)N(Cc2cccnc2Br)[C@@H](C(=O)O)C(C)C)cc1`, for which the IC50 in data set [1] stood at 9110 nM; in data set [2] it was 35000 nM; at Collagenase 3, 34000 nM; against Neutrophil collagenase it was 7480 nM.

In the case of `CC(C)[C@H](C(=O)O)N(Cc1cccnc1)S(=O)(=O)c1ccc(F)cc1`, the IC50 is above 100000 nM in data set [1], above 100000 nM in data set [2], above 100000 nM on Collagenase 3 and 71000 nM on Neutrophil collagenase.

`CC(C)[C@H](C(=O)NO)N(Cc1ccccc1)S(=O)(=O)c1ccc(F)cc1`: the IC50 in data set [1] turned out to be 239 nM; in data set [2], 281 nM; on Collagenase 3 it was 384 nM; against Neutrophil collagenase, 12 nM.

For the molecule `CC(C)[C@H](C(=O)O)N(Cc1ccccc1)S(=O)(=O)c1ccc(F)cc1`, the IC50 in data set [1] is 4350 nM; in data set [2], 821 nM; against Collagenase 3, 9140 nM; against Neutrophil collagenase it was 754 nM.

As to `COc1ccc(S(=O)(=O)N(Cc2ccc(Br)nc2)[C@@H](C(=O)NO)C(C)C)cc1`, the IC50 in data set [1] was 2 nM; in data set [2] it was 23 nM; against Collagenase 3, 24 nM; against Neutrophil collagenase, 20 nM.

Take `COc1ccc(S(=O)(=O)N(Cc2ccc(Br)nc2)[C@@H](C(=O)O)C(C)C)cc1`: the IC50 was found to be 6120 nM in data set [1], 6930 nM in data set [2], 3260 nM on Collagenase 3 and 6760 nM on Neutrophil collagenase.

`COc1ccc(S(=O)(=O)N(Cc2cccnc2F)[C@@H](C(=O)O)C(C)C)cc1`: the IC50 in data set [1] worked out at 20000 nM; in data set [2], 10000 nM; against Collagenase 3, 41000 nM; on Neutrophil collagenase it was 78000 nM.

For `CC(C)[C@H](C(=O)NO)N(Cc1ccccc1)S(=O)(=O)c1ccc(OCCF)cc1`, the 50% inhibitory concentration (IC50) stood at 4 nM in data set [1], 50 nM in data set [2], 11 nM on Collagenase 3 and 2 nM at Neutrophil collagenase.
